# Assay results from ChEMBL document CHEMBL4689842, “EUbOPEN Chemogenomics Library wave 1” (2021).
# “And” between values parts separate entries of the source, which are not always exact repeats. Identical values can stand only once.
# Tested on: U2OS
# Test: Multiplex assay against U2OS
# Format: toxicity, cell-based
# Details: human
# In short: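 At seeding, live cells were stained with Hoechst33342, BioTracker Green Microtubule Cytoskeleton Dye, MitoTracker Red and Annexin V Alexa Fluor 680. After compound addition they were imaged on a CQ1 microscope at 37°C and 5% CO2, and CellPathfinder machine-learning gating sorted them into Hoechst high-intensity objects or normal cells, with normal cells further split into healthy, pyknosed or fragmented nuclei and pyknosed cells into mitotic or apoptotic. Tubulin, mitochondrial-mass and membrane-permeability phenotypes are given as per cents of cells with healthy nuclei.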
# [1] = 12 h, 1 µM, compound concentration 1 uM, replicate 1
# [2] = 12 h, 1 µM, compound concentration 1 uM, replicate 2
# [3] = 12 h, 10 µM, compound concentration 10 uM, replicate 1
# [4] = 12 h, 10 µM, compound concentration 10 uM, replicate 2
# [5] = 24 h, 1 µM, compound concentration 1 uM, replicate 1
# [6] = 24 h, 1 µM, compound concentration 1 uM, replicate 2
# [7] = 24 h, 10 µM, compound concentration 10 uM, replicate 1
# [8] = 24 h, 10 µM, compound concentration 10 uM, replicate 2
# [9] = 48 h, 1 µM, compound concentration 1 uM, replicate 1
# [10] = 48 h, 1 µM, compound concentration 1 uM, replicate 2
# [11] = 48 h, 10 µM, compound concentration 10 uM, replicate 1
# [12] = 48 h, 10 µM, compound concentration 10 uM, replicate 2
compound,measurement,setting,value
O=C(NCCCC1CCCCC1)c1ccc(CNC(=O)c2cnn(-c3ccccc3)c2C(F)(F)F)cc1 [SR-321],Population Apoptotic (%),[1],37% [middle of 4 runs]
same,Population Healthy Nuclei (%),[1],74% and 91%
same,Population Hoechst High Intensity Objects (%),[1],6% and 9% and 5%
same,Population Membrane Permeable-Phenotype (%),[1],9% and 7%
same,Population Mitotic Cells (%),[1],66% [middle of 4 runs]
same,Population Normal (%),[1],93% and 90% and 94%
same,Population Pyknosed Nuclei (%),[1],14% and 13% and 7%
same,Population Tubulin-Different-Phenotype (%),[1],15% and 16% and 35%
same,Total Cell Count,[1],181 [middle of 4 runs]
same,Population Healthy Nuclei (%),[2],89% and 53% and 83% and 88%
same,Population Hoechst High Intensity Objects (%),[2],8% and 21% and 7%
same,Population Membrane Permeable-Phenotype (%),[2],14% and 0% and 12%
same,Population Normal (%),[2],91% and 78% and 92%
same,Population Pyknosed Nuclei (%),[2],5% and 6%
same,Population Tubulin-Different-Phenotype (%),[2],20% and 26%
same,Total Cell Count,[2],89 [middle of 4 runs]
same,Population Apoptotic (%),[3],40% and 31% and 41%
same,Population Fragmented Nuclei (%),[3],9% [middle of 4 runs]
same,Population Healthy Nuclei (%),[3],71% and 80% and 75% and 86%
same,Population Hoechst High Intensity Objects (%),[3],2% and 4% and 6%
same,Population Mitochondria Different-Phenotype (%),[3],24% and 25% and 20%
same,Population Mitotic Cells (%),[3],60% and 68% and 58%
same,Population Normal (%),[3],97% and 95% and 93%
same,Population Pyknosed Nuclei (%),[3],14% [middle of 4 runs]
same,Population Tubulin-Different-Phenotype (%),[3],15% [middle of 4 runs]
same,Total Cell Count,[3],197 [middle of 4 runs]
same,Population Healthy Nuclei (%),[4],66% and 69%
same,Population Membrane Permeable-Phenotype (%),[4],5% and 0% and 11%
same,Population Mitotic Cells (%),[4],80% and 50% and 81% and 88%
same,Population Normal (%),[4],73% and 94% and 91% and 92%
same,Total Cell Count,[4],117 [middle of 4 runs]
same,Population Apoptotic (%),[5],40% and 45% and 15%
same,Population Fragmented Nuclei (%),[5],8% [middle of 4 runs]
same,Population Healthy Nuclei (%),[5],85% and 81% and 79% and 91%
same,Population Membrane Permeable-Phenotype (%),[5],8% and 5% and 10%
same,Population Mitotic Cells (%),[5],60% and 54% and 84%
same,Population Normal (%),[5],94% and 96% and 98%
same,Population Pyknosed Nuclei (%),[5],7% and 9% and 8%
same,Population Tubulin-Different-Phenotype (%),[5],19% [middle of 4 runs]
same,Total Cell Count,[5],233 [middle of 4 runs]
same,Population Healthy Nuclei (%),[6],66% and 82% and 74% and 94%
same,Population Membrane Permeable-Phenotype (%),[6],4% and 3% and 0% and 7%
same,Population Mitochondria Different-Phenotype (%),[6],19% [middle of 4 runs]
same,Population Mitotic Cells (%),[6],100% and 40%
same,Population Normal (%),[6],85% and 95% and 89% and 97%
same,Population Tubulin-Different-Phenotype (%),[6],30% and 22%
same,Total Cell Count,[6],88 [middle of 4 runs]
same,Population Apoptotic (%),[7],44% and 36% and 21%
same,Population Healthy Nuclei (%),[7],71% and 75% and 74% and 89%
same,Population Hoechst High Intensity Objects (%),[7],2% and 4%
same,Population Membrane Permeable-Phenotype (%),[7],5% [middle of 4 runs]
same,Population Mitochondria Different-Phenotype (%),[7],19% and 17%
same,Population Mitotic Cells (%),[7],55% and 63% and 78%
same,Population Normal (%),[7],97% and 95%
same,Population Pyknosed Nuclei (%),[7],15% and 16% and 6%
same,Population Tubulin-Different-Phenotype (%),[7],12% [middle of 4 runs]
same,Total Cell Count,[7],232 [middle of 4 runs]
same,Population Healthy Nuclei (%),[8],67% and 65% and 86%
same,Population Mitotic Cells (%),[8],50% and 66% and 88%
same,Population Normal (%),[8],93% and 81% and 92% and 96%
same,Population Pyknosed Nuclei (%),[8],11% and 14%
same,Total Cell Count,[8],124 [middle of 4 runs]
same,Population Apoptotic (%),[9],33% and 45% and 47%
same,Population Fragmented Nuclei (%),[9],5% and 9%
same,Population Healthy Nuclei (%),[9],88% and 86%
same,Population Hoechst High Intensity Objects (%),[9],1%
same,Population Membrane Permeable-Phenotype (%),[9],2%
same,Population Mitochondria Different-Phenotype (%),[9],11% and 8%
same,Population Mitotic Cells (%),[9],66% and 54% and 52%
same,Population Normal (%),[9],98%
same,Population Pyknosed Nuclei (%),[9],7%
same,Population Tubulin-Different-Phenotype (%),[9],23% and 19%
same,Total Cell Count,[9],217 and 382 and 367
same,Population Fragmented Nuclei (%),[10],4% and 7% and 6%
same,Population Healthy Nuclei (%),[10],85% and 87%
same,Population Hoechst High Intensity Objects (%),[10],6% and 3% and 8%
same,Population Membrane Permeable-Phenotype (%),[10],6% and 5% and 4%
same,Population Mitochondria Different-Phenotype (%),[10],18% and 10% and 15%
same,Population Normal (%),[10],93% and 96% and 92%
same,Population Pyknosed Nuclei (%),[10],10% and 4% and 6%
same,Population Tubulin-Different-Phenotype (%),[10],42% and 18% and 27%
same,Total Cell Count,[10],118 and 104 and 109
same,Population Apoptotic (%),[11],50% and 43% and 45%
same,Population Fragmented Nuclei (%),[11],9% and 10% and 8%
same,Population Healthy Nuclei (%),[11],72% and 74% and 78%
same,Population Hoechst High Intensity Objects (%),[11],3% and 2%
same,Population Membrane Permeable-Phenotype (%),[11],3% and 2%
same,Population Mitochondria Different-Phenotype (%),[11],16% and 11% and 7%
same,Population Mitotic Cells (%),[11],49% and 56% and 54%
same,Population Normal (%),[11],96% and 97%
same,Population Pyknosed Nuclei (%),[11],18% and 14% and 13%
same,Population Tubulin-Different-Phenotype (%),[11],10% and 4% and 12%
same,Total Cell Count,[11],425 and 284 and 300
same,Population Apoptotic (%),[12],61% and 60% and 57%
same,Population Fragmented Nuclei (%),[12],18% and 16% and 20%
same,Population Healthy Nuclei (%),[12],61% and 77% and 62%
same,Population Membrane Permeable-Phenotype (%),[12],12% and 6% and 5%
same,Population Mitochondria Different-Phenotype (%),[12],24% and 22% and 17%
same,Population Mitotic Cells (%),[12],38% and 40% and 42%
same,Population Normal (%),[12],82% and 94% and 91%
same,Population Tubulin-Different-Phenotype (%),[12],16% and 15% and 17%
same,Total Cell Count,[12],125 and 91 and 127
